Source: PMC4344132 (Cell, 2014)
One block for each compound: values may come before it. No end group written: not given here.

Columns and labels:
[1] = tested on: histone H3 acetylation in HeLa cells; experiment: Histone H3 acetylation level in HeLa cells treated with GCN5/PCAF inhibitor; assay type: cell-based; conditions: Figure S5C
[2] = tested on: AF9 occupancy on MYC in HeLa cells; experiment: AF9 occupancy on MYC in HeLa cells treated with GCN5/PCAF inhibitor; assay type: cell-based; conditions: Figure S5C
Outline: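 HeLa cells (endogenous AF9 has no ChIP-grade antibody, so a line stably expressing Flag-AF9 was used) were treated with the GCN5/PCAF inhibitor. Cells were crosslinked with 1% formaldehyde for 10 min, then quenched with 125 mM glycine. Nuclei were sonicated and immunoprecipitated with 2–4 µg antibody overnight at 4°C, collected with Staph A cells, washed and reverse-crosslinked. MYC DNA was quantified by SYBR Green qPCR. Differences were tested by two-way unpaired Student's t-test.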

[3] = target: human AF9 YEATS (1–138) (human) (UniProt P42568); experiment: ITC
[4] = target: T1, AF9 YEATS domain (Homo sapiens, UniProt P42568); experiment: Isothermal titration calorimetry; assay type: binding; conditions: ITC; different frames of the H3K9ac peptides; Figure 4A
T1 sequence (P42568 1-138 limits assumed): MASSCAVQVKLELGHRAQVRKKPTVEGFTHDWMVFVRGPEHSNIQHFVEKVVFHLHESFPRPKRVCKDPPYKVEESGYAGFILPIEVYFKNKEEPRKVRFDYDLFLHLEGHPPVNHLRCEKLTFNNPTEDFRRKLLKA

Compound: Clc1ccc(-c2csc(NN=C3CCCC3)n2)cc1 [CPTH2]
histone H3 acetylation levels [1]: reduced
AF9 occupancy on MYC [2]: reduced

fold binding reduction against the H3K9ac peptide [3]: 200 fold
Compound: H3K9ac peptide with H3R8 substituted with alanine

Kd [3]: 11 µM
Compound: H3K18ac peptide (ITC)

Kd [3]: 7 µM
Compound: H3K27ac peptide (ITC)

binding (in words) [4]: no binding
Compound: H3_7–11K9ac: H3K9ac peptide frame 7–11 (ARK(Ac)ST)
